In ChEMBL document CHEMBL1255283, “Comparative efficacies of rifaximin and vancomycin for treatment of Clostridium difficile-associated diarrhea and prevention of disease recurrence in hamsters” (2008):
The source made the active and inactive calls. The calls are words filed in the database; no cut-off is given here.

What was measured:
Clostridioides difficile [1] = test: Antibacterial activity against Clostridium difficile VPI 10463 infected in golden syrian hamster assessed as survival of the […] at 50 mg/kg/day administered 24 hrs after infection for 5 days measured after 7 days; assay type: functional, organism-based
Summary of the method: (§1)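 Treatment design in hamsters (10/group per cohort): clindamycin phosphate 10 mg/kg sc on day 0, gavage infection with VPI 10463 on day 1. Oral rifaximin, suspended in phosphate buffer pH 7.4 with 4.5‰ SDS, given daily by gavage from day 2 for five doses. Survival read at day 7, with Kaplan-Meier and log-rank analysis.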

Clostridioides difficile [2] = test: Antibacterial activity against Clostridium difficile VPI 10463 infected in golden syrian hamster assessed as survival of the […] at 50 mg/kg/day administered 24 hrs after infection for 5 days measured after 28 days; assay type: functional, organism-based
Summary of the method: (§2)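 Relapse study: hamsters given clindamycin phosphate 10 mg/kg sc on day 0 and infected with VPI 10463 by gavage on day 1. Daily oral rifaximin by gavage in SDS/phosphate buffer vehicle on days 2–6. Animals followed about one month for recurrence, with Kaplan-Meier survival. Body weight tracked over time as % of initial weight.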

Clostridioides difficile [3] = test: Antibacterial activity against Clostridium difficile VPI 10463 infected in golden syrian hamster assessed as survival of the […] at 50 mg/kg/day for 5 days measured after 7 days; assay type: functional
Summary of the method: (§3)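 Prevention design in hamsters (n = 10/group): clindamycin phosphate 10 mg/kg sc on day 0, oral gavage infection with C. difficile VPI 10463 on day 1. Rifaximin suspended in 0.1 M phosphate buffer pH 7.4 plus 4.5‰ SDS, given by gavage once daily from day 1 for 5 doses; vehicle and uninfected controls. Survivors sacrificed day 7. Weight change is % of initial body weight; non-survivors excluded.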

Clostridioides difficile [4] = test: Antibacterial activity against Clostridium difficile VPI 10463 infected in golden syrian hamster assessed as survival of the […] at 25 mg/kg/day administered 24 hrs after infection for 5 days measured after 7 days; assay type: functional; summary of the method: as §1
Clostridioides difficile [5] = test: Antibacterial activity against Clostridium difficile VPI 10463 infected in golden syrian hamster assessed as survival of the […] at 100 mg/kg/day administered 24 hrs after infection for 5 days measured after 28 days; assay type: functional; summary of the method: as §2
Clostridioides difficile [6] = test: Antibacterial activity against Clostridium difficile VPI 10463 infected in golden syrian hamster assessed as body weight loss at 50 mg/kg/day for 5 days measured after 7 days relative to initial body weight; assay type: functional; summary of the method: as §3
Clostridioides difficile [7] = test: Antibacterial activity against Clostridium difficile VPI 10463 infected in golden syrian hamster assessed as survival of the […] at 25 mg/kg/day administered 24 hrs after infection for 5 days measured after 28 days; assay type: functional, organism-based; summary of the method: as §2
Clostridioides difficile [8] = test: Antibacterial activity against Clostridium difficile VPI 10463 infected in golden syrian hamster assessed as body weight loss at 25 mg/kg/day for 5 days measured after 7 days relative to initial body weight; assay type: functional; summary of the method: as §3
Clostridioides difficile [9] = test: Antibacterial activity against Clostridium difficile VPI 10463 infected in golden syrian hamster assessed as body weight gain at 100 mg/kg/day for 5 days relative to initial body weight; assay type: functional; summary of the method: as §2
Clostridioides difficile [10] = test: Antibacterial activity against Clostridium difficile VPI 10463 infected in golden syrian hamster assessed as survival of the […] at 100 mg/kg/day administered 24 hrs after infection for 5 days measured after 7 days; assay type: functional, organism-based; summary of the method: as §1
Clostridioides difficile [11] = test: Antibacterial activity against Clostridium difficile VPI 10463 infected in golden syrian hamster assessed as survival of the […] at 100 mg/kg/day for 5 days measured after 7 days; assay type: functional; summary of the method: as §3
Clostridioides difficile [12] = test: Antibacterial activity against Clostridium difficile VPI 10463 infected in golden syrian hamster assessed as body weight loss at 100 mg/kg/day for 5 days measured after 7 days relative to initial body weight; assay type: functional; summary of the method: as §3

| SMILES | Activity (Clostridioides difficile [1]) | Activity (Clostridioides difficile [2]) | survival at 50 mg/kg/day (Clostridioides difficile [3]) [%] | survival at 25 mg/kg/day (Clostridioides difficile [4]) [%] | survival at 100 mg/kg/day (Clostridioides difficile [5]) [%] | Activity (Clostridioides difficile [6]) [%] | Activity (Clostridioides difficile [7]) | Activity (Clostridioides difficile [8]) [%] | Activity (Clostridioides difficile [9]) [%] | Activity (Clostridioides difficile [10]) | survival at 100 mg/kg/day (Clostridioides difficile [11]) [%] | Activity (Clostridioides difficile [12]) [%] |
| --- | --- | --- | --- | --- | --- | --- | --- | --- | --- | --- | --- | --- |
| CN[C@H](CC(C)C)C(=O)N[C@H]1C(=O)N[C@@H](CC(N)=O)C(=O)N[C@H]2C(=O)N[C@H]3C(=O)N[C@H](C(=O)N[C@H](C(=O)O)c4cc(O)cc(O)c4-c4cc3ccc4O)[C@H](O)c3ccc(c(Cl)c3)Oc3cc2cc(c3O[C@@H]2O[C@H](CO)[C@@H](O)[C@H](O)[C@H]2O[C@H]2C[C@](C)(N)[C@H](O)[C@H](C)O2)Oc2ccc(cc2Cl)[C@H]1O [VANCOMYCIN] | Active | Active | 70 | 80 | 25 | -6.6 | Active |  |  |  |  |  |
| CO[C@H]1/C=C/O[C@@]2(C)Oc3c(C)c(O)c4c(O)c(c5c(nc6cc(C)ccn65)c4c3C2=O)NC(=O)/C(C)=C\C=C\[C@H](C)[C@H](O)[C@@H](C)[C@@H](O)[C@@H](C)[C@H](OC(C)=O)[C@@H]1C [RIFAXIMIN] | Active | Active | 70 |  | 100 | -7.9 | Active | -8.4 | 16.7 | Active | 80 | -8.1 |
